Source: PubChem (several laboratories)
HKDC1 inhibitor – HKDC1 hexokinase inhibitors, primary screen, biochemical, fluorescence, uHTS | Q2TB90 | recombinant HKDC1, G6PDH/diaphorase resazurin coupled fluorescence | inhibition, % at 20 µM | AID 493160, 2011 | 340,000 compounds, 0.16% hits;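 active = inhibition above about 35% when tested at 20 µM, limit read from the data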;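 also: plate controls were DMSO wells with enzyme for no effect and DMSO wells lacking enzyme for full effect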
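Material: recombinant HKDC1 hexokinase; Amount: HKDC1 at 5 µg/mL; Medium: Tris pH 8.0 buffer with MgCl2, Tween-20, BSA, BME; Schedule: 90 min reaction incubation at room temperature, dark; Technique: coupled resazurin fluorescence, excitation 525 nm, emission 613 nm.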
ABHD5 PLIN5 PPI – ABHD5-PLIN5 interaction inhibitors, primary screen, cell lysate, split luciferase complementation, luminescence; Split G. princeps luciferase complementation, 4 h; inhibition, % at 4 µM; 360,000 compounds, 0.78% hits;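 active = inhibition above the mean inhibition across every tested compound plus 3 SD, cut at about 22% in these data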;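 also: 0% = DMSO only wells and the 100% control is not disclosed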
PfGluPho inh – PfG6PD enzyme inhibitors, primary screen, biochemical, fluorescence intensity, uHTS; glucose-6-phosphate dehydrogenase-6-phosphogluconolactonase (Plasmodium falciparum 3D7); inhibition, % at 20 µM; AID 504690, 2011; PfGluPho enzyme, NADPH resazurin-diaphorase fluorescence; 350,000 compounds, 0.78% hits;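 active = inhibition reaching at least a set limit at 20 µM in the primary screen, cut at about 59% in these data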;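 also: 0% = DMSO wells with substrate and 100% = DMSO wells lacking glucose-6-phosphate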
Granule exo inh – LAMP-1 surface exposure blockers, TALL-104 cells – cell-based, flow cytometry, MLPCN library, primary screen. TALL-104 LAMP-1 surface exposure; cells stimulated with thapsigargin and PMA. inhibition, % at 10 µM. 360,000 compounds, 0.66% hits;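 active = inhibition above about 55%, limit read from the data; inconclusive = no clear call, values can overlap the other calls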
ABHD5-PLIN5 conf – ABHD5-PLIN5 interaction inhibitors, confirmation, biochemical, luminescence; shares compounds with ABHD5 PLIN5 PPI; 2,200 compounds, 67% hits; AID 651612, 2012; inhibition, % at 4 µM; in the data active = inhibition above about 23%;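 also: 0% = DMSO vehicle wells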
HNF4 split-luc – HNF4 dimerization inhibitors, counter-screen for ABHD5-PLIN5 interaction inhibitor project, biochemical, split-luciferase complementation, luminescence; 2,200 compounds, 77% hits; inhibition, % at 4 µM; shares compounds with ABHD5 PLIN5 PPI;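 active = mean inhibition across replicate wells exceeding the computed hit threshold, cut at about 13% in these data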;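 also: light from luciferase halves that rejoin when HNF4 fusion proteins dimerize; 0% = DMSO only wells and the 100% control is not given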
Numbers without * were called inactive; ? = inconclusive; . = no result given. A selection: hits, their analogues and other compounds. The true share with any hit is near 2.2%.

SMILES	HKDC1 inhibitor	ABHD5 PLIN5 PPI	PfGluPho inh	Granule exo inh	ABHD5-PLIN5 conf	HNF4 split-luc
CCc1ccc(/C=C/C(=O)c2cc(Br)ccc(=O)c2O)cc1	12	30*	33	15	61*	46*
COc1ccccc1CCC(=O)N1CCN(S(=O)(=O)c2cccc(F)c2)CC1	1	-1	3	-4	.	.
Cc1ccc(S(=O)(=O)Nc2nc3ccccc3nc2NCc2ccco2)cc1C	0	28*	-29	-3	15	27*
O=C(N/N=C/c1ccc(O)cc1)c1ccc(NC(=O)c2ccccc2Br)cc1	4	9	0	0	.	.
CCn1c(=O)cc(C(=O)OC)sc1=Nc1ccc(F)c(F)c1	2	27*	-3	4	59*	40*
O=S(=O)(NC1=NCCCCC1)c1ccc2sc(NS(=O)(=O)c3ccc4ccccc4c3)nc2c1	-3	47*	20	-2	9	-35
O=C1c2cccc3c(O)ccc(c23)C(=O)N1Cc1ccco1	11	45*	28	8	24*	53*
COCc1cc(CNC(=O)C2CCC(=O)N(Cc3ccccc3OC)C2)[nH]n1 (stereo not given)	2	24*	4	2	-1	-2
COc1ccccc1NCC(O)Cn1c2ccccc2c2ccccc21 (stereo not given)	10	4	24	-1	.	.
O=c1c2ccccc2sc2nc(C3CCCCC3)n(Cc3ccco3)c(=O)c12	-2	26*	7	0	37*	43*
COc1ccccc1/C=C/C(=O)NCC(=O)N/N=C/c1ccccc1	1	9	-8	0	.	.
O=C(CCc1nc2ccccc2c(=O)[nH]1)Nc1nnc(SCc2ccc(F)cc2)s1	5	17	2	-7	.	.
CC1C(=O)NN=C1C(=O)N/N=C\C(Br)=C\c1ccccc1 (stereo not given)	-5	34*	-9	1	6	22*
COC(=O)[C@@H]1OC(=O)[C@H]2O[C@@]23[C@@]1(C)CC[C@@H]1[C@@]2(C)C=CC(=O)OC(C)(C)[C@@H]2CC(=O)[C@]13C	-4	2	4	18	.	.
COc1ccc(Br)cc1/C=C/C(=O)c1ccc(NC(C)=O)cc1	14	27*	-8	0	85*	81*
CCOc1ccc(NC(=O)Cn2nnc(C(=O)NCc3ccc4c(c3)OCO4)c2N)cc1	2	0	-1	-2	.	.
O=C1C=CC2C3C(=O)N(c4ccccc4)C(=O)C3C1N2Cc1ccccc1 (stereo not given)	20	90*	21	37	100*	103*
OC1(C(F)(F)F)CC(c2ccc3ccccc3c2)=NO1 (stereo not given)	-1	3	4	4	.	.
C[N+](C)(C)C[C@H](O)CC(=O)[O-]	-3	1	7	-8	.	.
N#CC(C#N)=C1C=CC=CN1/C(=C\c1ccco1)C(=O)c1ccccc1	22	54*	33	45	102*	110*
CCOC(=O)CNc1nnc(SCC(=O)OCC)[nH]c1=O	3	26*	-15	1	41*	83*
N#Cc1ccc(C(C(=O)Nc2ccc3c(c2)OCCO3)n2c(=O)c(-c3ccco3)nc3ccccc32)cc1 (stereo not given)	.	31*	.	-6	32*	8
CCC1CCc2sc(C(=O)OCC(=O)N(CCOC)c3c(N)n(Cc4ccccc4)c(=O)[nH]c3=O)cc2C1 (stereo not given)	0	4	-8	0	.	.
O=C(c1nnsc1S(=O)(=O)c1ccc(Cl)cc1)N1CCOCC1	3	51*	-1	-1	73*	71*
O=c1c(-c2ccco2)nc2ccccc2n1C(CCc1ccccc1)c1nc2ccccc2[nH]1 (stereo not given)	.	72*	.	16	55*	10
SMILES	HKDC1 inhibitor	ABHD5 PLIN5 PPI	PfGluPho inh	Granule exo inh	ABHD5-PLIN5 conf	HNF4 split-luc
CNC(=O)NC(=O)CSc1nc2sccc2c(=O)n1-c1ccccc1	-4	6	-10	-2	.	.
COc1ccc(NC(=O)CSc2c3c(nc4ccccc24)CCCC3)c(OC)c1	-4	25*	13	-1	29*	44*
CCOc1ccc(S(=O)(=O)N(CC(=O)NCc2cccnc2)c2ccc(F)cc2)cc1	-5	40*	-2	-6	1	-5
COc1ccc(NC(=O)Cn2c(=O)n(CC3CCCO3)c(=O)c3ccccc32)c(OC)c1 (stereo not given)	-10	9	-8	-7	.	.
COC(=O)CN1C(=O)N/C(=C/c2ccc(C)o2)C1=O	10	25*	3	6	14	49*
COc1ccc(CC(=O)OCC(=O)NCc2ccc(C)cc2)cc1OC	-4	-1	5	-2	.	.
CC(O)CNc1ccc(-c2n[nH]c(=O)c3ccccc23)cc1[N+](=O)[O-] (stereo not given)	0	6	-4	0	.	.
COCCOc1cc(NCc2ccccc2)c2ncn(C(C)C)c2c1	9	3	45	-5	.	.
CCC(=O)OCCNc1cc(Sc2nc3ccccc3[nH]2)c2nonc2c1[N+](=O)[O-]	8	43*	51	41	63*	111*
CCOC(=O)N1CCc2c(sc(NC(=O)CN3CCOCC3)c2C(=O)Nc2ccccc2)C1	-6	23*	1	0	5	3
COc1cc2c(cc1OC)C(c1cccs1)N(C(=O)c1cccc(S(=O)(=O)N(C)C)c1)CC2 (stereo not given)	14	6	6	2	.	.
COc1ccc(/C=C\c2nc(O)c([N+](=O)[O-])c(=O)[nH]2)cc1O	3	23*	-1	-3	27*	30*
CC(c1ccccc1)c1nnc(NC(=O)c2ccc3c(c2)OCO3)s1 (stereo not given)	-5	-2	22	-9	.	.
Cc1ccc(C(=O)NC(=O)CSc2ncccc2C(=O)O)cc1	-5	4	-17	-2	.	.
Cn1c(-c2ccccc2)c(C(=O)CCl)c2ccccc21	13	24*	-26	14	37*	22*
CC(=O)C(Sc1nc(N(C)C)nc(N(C)C)n1)C(=O)Nc1ccccc1 (stereo not given)	-12	-3	3	4	.	.
CCOC(=O)C1=CC[C@@H](c2ccccc2)N(S(=O)(=O)c2ccc(C)cc2)[C@H]1C#N	.	58*	.	15	30*	65*
COc1ccc(/C=C(\NC(=O)c2ccco2)C(=O)NCCc2nc3ccccc3[nH]2)cc1	2	-2	2	-4	.	.
NC1=NC(=O)/C(=C\c2cc([N+](=O)[O-])ccc2Cl)S1	-3	25*	-26	1	24*	19*
COC(=O)CCCC1=CC2=C(c3ccccc3)C(=O)C(C)(OC(=O)C3CCCC3)C(=O)C2=CN1Cc1ccc2c(c1)OCO2 (stereo not given)	18	1	2	-5	.	.
COCCCNC(=O)C[C@H]1C[C@H](C(=O)N2CCCCC2)[C@@]2(CCc3ccccc3)c3[nH]c4cc(-c5ccco5)ccc4c3CCN2C1=O	4	28*	23	4	12	26*
O=C(O)CCc1nc(-c2ccccc2)no1	-6	1	-5	3	.	.
